Source: PubChem BioAssay
Cneo AK release – causes C. neoformans cell lysis. adenylate kinase release luminescence, 4 h; normalised: neutral wells 0, clomiphene wells 100. lysis activity, % at 15 µM. 360,000 tested, 0.2% active;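 active = mean lysis activity across replicates of at least 80%, whatever share of replicates individually reach that level; inactive = mean lysis activity below 80%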
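Test system: log-phase Cryptococcus neoformans yeast cells; Quantity: yeast cell density of 5 × 10^6 cells/mL; Buffer or medium: YPD; Doses: single compound concentration per well; Timing: 4 h at 37 °C static, read 1 h later; Measured by: AK luminescence; Read-out basis: lysis from increased AK signal; Control set: Clomiphene as positive control.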
HIV Env fusion – HIV envelope-mediated fusion inhibition | 360,000 tested, 1.1% active | HeLa-JRFL Env/CEM21 cell fusion, luciferase | inhibition, % at 12.3 µM;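 active = mean replicate inhibition score of at least 50 and every replicate individually at or above 50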;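 note: 0% = plate neutral controls and 100% = maraviroc near 300 nM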
PGC1a acetyl inh – modulators of PGC1a acetylation. AID 651687. inhibition, % at 15.6 µM. 350,000 tested, 0.17% active. U2OS PGC1a acetylation, AlphaScreen anti-acetyl-lysine; with virally co-expressed GCN5 acetyltransferase;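 active = every replicate shows inhibition of at least 40%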;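 note: 0% = neutral control wells and 100% = positive control wells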
FGF22 binding – shifts melting point of recombinant human FGF22. recombinant FGF22 thermal shift, SYPRO orange fluorescence; percent of sucrose octasulfate shift, DMSO zero. activity (Tm shift, normalised), % at 9.99 µM. 340,000 tested, 1.5% active. AID 651658;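 active = mean Tm shift, scaled 0 neutral to 100 positive control, at about 1.3% or above, every replicate too, limit read from the data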
ERAP1 inh – ERAP1 (human) enzyme inhibition | recombinant ERAP1, Leu-AMC fluorescence, 60 min | inhibition, % at 10.7 µM | 340,000 tested, 0.15% active;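 active = mean replicate inhibition of at least 30%, or all replicates individually reaching that 30% level; inactive = mean below 30% and not every replicate reaching it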;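 note: 0% = neutral control wells and 100% = L-leucinethiol positive control wells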
Target sequence (Q9NZ08 whole entry, looked up): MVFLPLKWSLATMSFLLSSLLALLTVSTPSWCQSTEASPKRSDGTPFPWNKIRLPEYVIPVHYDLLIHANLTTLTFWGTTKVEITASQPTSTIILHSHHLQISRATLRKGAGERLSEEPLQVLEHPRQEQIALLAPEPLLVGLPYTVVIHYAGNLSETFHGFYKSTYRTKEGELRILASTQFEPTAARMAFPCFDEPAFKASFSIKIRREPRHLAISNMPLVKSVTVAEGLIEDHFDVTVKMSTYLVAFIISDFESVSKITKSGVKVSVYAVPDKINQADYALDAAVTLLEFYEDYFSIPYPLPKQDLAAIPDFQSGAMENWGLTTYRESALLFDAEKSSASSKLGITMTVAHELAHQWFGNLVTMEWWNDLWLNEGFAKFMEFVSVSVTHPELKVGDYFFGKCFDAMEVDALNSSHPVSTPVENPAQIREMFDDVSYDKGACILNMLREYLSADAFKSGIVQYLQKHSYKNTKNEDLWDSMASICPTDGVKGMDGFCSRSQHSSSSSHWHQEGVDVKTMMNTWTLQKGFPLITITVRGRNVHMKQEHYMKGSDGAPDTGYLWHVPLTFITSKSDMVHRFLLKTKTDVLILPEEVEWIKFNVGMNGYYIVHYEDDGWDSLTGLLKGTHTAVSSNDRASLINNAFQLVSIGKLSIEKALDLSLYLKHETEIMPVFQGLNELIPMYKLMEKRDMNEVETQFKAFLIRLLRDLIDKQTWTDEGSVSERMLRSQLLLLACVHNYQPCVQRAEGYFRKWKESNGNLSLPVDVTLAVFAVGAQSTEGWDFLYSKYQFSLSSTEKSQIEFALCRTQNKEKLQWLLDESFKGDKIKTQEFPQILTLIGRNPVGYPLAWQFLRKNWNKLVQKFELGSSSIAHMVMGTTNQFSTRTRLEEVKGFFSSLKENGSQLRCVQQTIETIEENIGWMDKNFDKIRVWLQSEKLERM
Ecoli rRNA inh – inhibits bacterial ribosomal RNA function over humanized ribosomes; GFP signal change (wild-type ribosome), % (test concentration not listed); 350,000 tested, 1.6% active; E. coli WT GFP vs humanized-ribosome RFP mutants, fluorescence, 24 h; hits give low values; DMSO median 0, no signal -100;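 active = significant combined selectivity score with lowered wild-type GFP, culture density cut under 30%, mutant RFP and density less affected; inactive = any of these conditions unmet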
An asterisk follows results filed as active; / = no result given; [ ] = dose if it differs, or a comment. Rows were chosen to be rich in hits. Some 3.5% of all compounds tested hit in one or more screens of this group.

SMILES	Cneo AK release	HIV Env fusion	PGC1a acetyl inh	FGF22 binding	ERAP1 inh	Ecoli rRNA inh
CCOC(=O)NNS(=O)(=O)c1cc(Br)ccc1Br	3	-64	1	43*	-6	0
C[C@H](NC(=O)C[C@H]1CC[C@@H](NS(=O)(=O)c2cccc(F)c2)[C@H](CO)O1)c1ccccc1	53	/	4	0	1	2
O=C(COC(=O)c1c(F)cccc1Cl)NC1CCCCC1	-1	-36	5	40	-1	6
Cc1ccsc1C(=O)N1CCN(c2ncccn2)CC1	-1	/	/	0	-2	3
CSc1nc(N)c2c3c(sc2n1)CN(C)CC3	-3	-4	-1	0	1	15
O=C(NCCN1CCC(n2c(=O)[nH]c3ccccc32)CC1)c1ccccc1	/	-4	/	0	-6	16
Cc1oc(-c2ccccc2F)nc1CS(=O)(=O)CC(=O)N1CCN(c2ccccc2)CC1	-2	60*	/	0	-4	-6
Cc1cccc(N2C(=O)C(O)=C(C(=O)c3cccs3)C2c2ccc(Cl)cc2)n1 (stereo not given)	/	-1	/	0	3	-34*
Cc1ccc(NC(=O)C(OC(=O)c2ccc(F)cc2)c2ccccc2)cc1Cl (stereo not given)	0	-9	-1	0	-1	-23
CC(C)c1ccc(NC(=O)c2snc3ccc(Cl)cc23)cc1	/	-53	-5	44*	-4	10
COc1cc(OC)c(OC)cc1/C=C/c1cc(C(F)(F)F)[nH]c(=O)n1	0	29	-8	43*	-4	11
CCCn1cc(SCC(=O)NCc2ccco2)c2ccccc21	-5	17	-30	/	/	/
Cc1nn(-c2ccccc2)c2nc(C(F)(F)F)[nH]c(=O)c12	/	8	/	0	1	-15
CC1=Nc2ccccc2/C1=C/c1c(N)n2c(S(=O)(=O)CC(C)C)nsc2nc1=O	/	7	/	44*	-4	-50
COc1ccc2nc(N3CCCC(C(=O)NCCCN4CCN(C)CC4)C3)sc2c1 (stereo not given)	0	14	70*	/	/	/
COc1ccc(CN(C(=O)c2cccs2)c2ccccc2)cc1	0	9	4	0	-4	-36
CCC(C)[C@H](NS(=O)(=O)c1ccc(F)cc1Br)C(=O)OC (stereo not given in full)	7	11	-24	43*	2	-19
Clc1ccccc1-c1nnc2sc(C3COc4ccccc4O3)nn12 (stereo not given)	1	37	11	/	/	/
COc1ccc(OCc2cc(C(=O)N[C@H]3CCCCNC3=O)no2)c(Cl)c1	-12	-18	0	0	2	-1
Cc1onc(-c2ccccc2Cl)c1-c1nc(-c2ccncc2)no1	-7	/	-6	/	/	/
COc1ccc(C(=O)Nc2cc3c(cc2N2CCCCC2)n(C)c(=O)n3C)cc1OC	-1	-7	/	0	-4	-6
Cc1ccc(NC(=S)N(C)N)cc1Cl	1	2	-4	1	1	-25*
CN1C(=O)[C@@](O)(c2cn(C)c3ccccc23)c2cc(Br)ccc21	/	10	/	0	/	-23*
CC(=O)N1C(=O)/C(=C2\SC(=S)N(c3c(C)n(C)n(-c4ccccc4)c3=O)C2=O)c2ccccc21	/	18	/	/	/	/
CC(=O)N1CCN(c2ccc(NC(=O)/C=C/c3ccccc3)cc2)CC1	-3	19	/	44*	-1	0
C[C@H]1CN([C@@H](C)CO)C(=O)c2cc(C#CCN(C)C)cnc2O[C@@H]1CN(C)Cc1ccc(C(=O)O)cc1	-2	-22[16.7 µM]	0	0	1	4
Cc1nc(N2CCCCC2)c(C#N)c(C)c1[N+](=O)[O-]	/	-16	/	0	-2	-33*
COc1cc(NC(=O)C(c2ccccc2)c2ccccc2)c(C(=O)O)cc1OC	2	-14	10	0	0	-24*
